molecular target: Coagulation factor VII/tissue factor (Homo sapiens, UniProt P08709); experiment: Inhibition of recombinant human factor-7a/TF using S2288 as substrate measured after 60 mins at 37 degC; assay type: protein-complex assay; details: not given
Method in brief: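 Ki determined against recombinant human TF/FVIIa enzyme, each value averaged from two experiments. The assay was first run at 25 °C and later moved to 37 °C to better approximate physiological conditions.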

Sequence of Coagulation factor VII/tissue factor (P08709 61-212 limits assumed): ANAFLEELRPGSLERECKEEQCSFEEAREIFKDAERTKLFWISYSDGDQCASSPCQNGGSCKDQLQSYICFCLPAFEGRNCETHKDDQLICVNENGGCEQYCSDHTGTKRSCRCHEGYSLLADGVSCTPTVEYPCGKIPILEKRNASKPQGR
Sequence of Coagulation factor VII/tissue factor (P08709 213-466 limits assumed): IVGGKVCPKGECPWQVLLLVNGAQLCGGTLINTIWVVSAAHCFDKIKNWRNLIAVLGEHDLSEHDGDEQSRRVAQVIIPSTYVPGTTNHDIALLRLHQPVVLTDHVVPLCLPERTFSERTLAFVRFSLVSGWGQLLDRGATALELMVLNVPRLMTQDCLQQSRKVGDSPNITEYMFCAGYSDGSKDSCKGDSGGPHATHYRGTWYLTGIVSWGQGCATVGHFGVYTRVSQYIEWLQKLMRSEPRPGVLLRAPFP
Sequence of Coagulation factor VII/tissue factor (P13726 33-295 partner limits assumed): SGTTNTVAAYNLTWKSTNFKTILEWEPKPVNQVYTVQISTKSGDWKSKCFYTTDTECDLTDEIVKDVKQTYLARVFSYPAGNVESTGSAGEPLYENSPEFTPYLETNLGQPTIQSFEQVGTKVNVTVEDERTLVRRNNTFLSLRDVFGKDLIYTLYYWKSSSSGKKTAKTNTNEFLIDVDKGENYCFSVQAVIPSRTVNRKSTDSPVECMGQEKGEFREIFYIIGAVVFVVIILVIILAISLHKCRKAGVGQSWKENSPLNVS

| SMILES | Ki [nM] |
| --- | --- |
| COc1c(F)cc2cc1CCC(=O)Nc1ccc(S(=O)(=O)C3CC3)c(c1)CN(C)C(=O)[C@@H]2Nc1ccc2c(N)ncc(F)c2c1 | 410 |
| CN1CCc2cccc(c2)[C@@H](Nc2ccc3c(N)nccc3c2)C(=O)N(C)Cc2cc(ccc2S(=O)(=O)C2CC2)NC1=O | 6.3 |
| COc1cc2cc(c1)[C@@H](Nc1ccc3c(N)ncc(F)c3c1)C(=O)N(C)Cc1cc(ccc1S(=O)(=O)C1CC1)NC(=O)CC2 | 290 |
| CN1Cc2cc(ccc2S(=O)(=O)C2CC2)NC(=O)CCc2cc(ccc2C2CC2)[C@@H](Nc2ccc3c(N)ncc(F)c3c2)C1=O | 77 |
| CN1Cc2cc(ccc2S(=O)(=O)C2CC2)NC(=O)CCc2cccc(c2)[C@@H](Nc2ccc3c(N)ncc(F)c3c2)C1=O | 260 |

More lines, now with the values ahead:

| Ki [nM] | SMILES |
| --- | --- |
| 27 | CN1Cc2cc(ccc2S(=O)(=O)C2CC2)NC(=O)CCc2cc(ccc2OCC(F)F)[C@@H](Nc2ccc3c(N)ncc(F)c3c2)C1=O |
| 0.24 | C[C@@H]1CC(=O)Nc2ccc(S(=O)(=O)C3CC3)c(c2)CN(C)C(=O)[C@H](Nc2ccc3c(N)ncc(F)c3c2)c2ccc(OCC(F)F)c1c2 |
| 210 | CN1Cc2cc(ccc2S(=O)(=O)C2CC2)NC(=O)CCc2cc(ccc2F)[C@@H](Nc2ccc3c(N)ncc(F)c3c2)C1=O |
| 26 | CN1Cc2cc(ccc2S(=O)(=O)C2CC2)NC(=O)CCc2cc(ccc2OCC2CC2)[C@@H](Nc2ccc3c(N)ncc(F)c3c2)C1=O |
| 67 | C[C@H]1CC(=O)Nc2ccc(S(=O)(=O)C3CC3)c(c2)CN(C)C(=O)[C@H](Nc2ccc3c(N)ncc(F)c3c2)c2ccc(OCC(F)F)c1c2 |
| 92 | CN1Cc2cc(ccc2S(=O)(=O)C2CC2)NC(=O)CCc2cc(ccc2O)[C@@H](Nc2ccc3c(N)ncc(F)c3c2)C1=O |

tested on: not listed separately; experiment: Permeability of the compound at pH 7.4 by PAMPA; assay type: ADME; details: read-out: permeability

| SMILES | Papp [×10⁻⁶ cm/s] |
| --- | --- |
| COc1cc2cc(c1)[C@@H](Nc1ccc3c(N)ncc(F)c3c1)C(=O)N(C)Cc1cc(ccc1S(=O)(=O)C1CC1)NC(=O)CC2 | 29 |
| CN1Cc2cc(ccc2S(=O)(=O)C2CC2)NC(=O)CCc2cccc(c2)[C@@H](Nc2ccc3c(N)ncc(F)c3c2)C1=O | 12 |

molecular target: Kallikrein-1 (Homo sapiens, UniProt P06870); experiment: Inhibition of tissue Kallikrein-1 (unknown origin); details: not given
Sequence (P06870 whole entry): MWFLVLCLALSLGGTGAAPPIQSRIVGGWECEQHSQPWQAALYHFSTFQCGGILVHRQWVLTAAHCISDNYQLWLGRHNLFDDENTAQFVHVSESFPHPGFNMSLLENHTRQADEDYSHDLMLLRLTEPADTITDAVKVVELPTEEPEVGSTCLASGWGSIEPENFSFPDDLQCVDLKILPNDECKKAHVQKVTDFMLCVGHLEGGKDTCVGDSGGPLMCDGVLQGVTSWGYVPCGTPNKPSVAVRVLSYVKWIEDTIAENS

| SMILES | Ki [nM] |
| --- | --- |
| CN1Cc2cc(ccc2S(=O)(=O)C2CC2)NC(=O)CCc2cc(ccc2OCC(F)F)[C@@H](Nc2ccc3c(N)ncc(F)c3c2)C1=O | 140 |
| C[C@@H]1CC(=O)Nc2ccc(S(=O)(=O)C3CC3)c(c2)CN(C)C(=O)[C@H](Nc2ccc3c(N)ncc(F)c3c2)c2ccc(OCC(F)F)c1c2 | 9.4 |
| C[C@H]1CC(=O)Nc2ccc(S(=O)(=O)C3CC3)c(c2)CN(C)C(=O)[C@H](Nc2ccc3c(N)ncc(F)c3c2)c2ccc(OCC(F)F)c1c2 | 23 |

tested on: not listed separately; experiment: Permeability of the compound at pH 5.5 by PAMPA; assay type: ADME; details: read-out: permeability

| SMILES | Papp [×10⁻⁶ cm/s] |
| --- | --- |
| CN1Cc2cc(ccc2S(=O)(=O)C2CC2)NC(=O)CCc2cc(ccc2OCC(F)F)[C@@H](Nc2ccc3c(N)ncc(F)c3c2)C1=O | 8.8 |
| COc1cc2cc(c1)[C@@H](Nc1ccc3c(N)ncc(F)c3c1)C(=O)N(C)Cc1cc(ccc1S(=O)(=O)C1CC1)NC(=O)CC2 | 1.5 |
| CN1Cc2cc(ccc2S(=O)(=O)C2CC2)NC(=O)CCc2cccc(c2)[C@@H](Nc2ccc3c(N)ncc(F)c3c2)C1=O | 6.7 |

tested on: not listed separately; experiment: Half life in human liver microsomes; assay type: ADME; details: not given

| SMILES | half-life [min] |
| --- | --- |
| COc1c(F)cc2cc1CCC(=O)Nc1ccc(S(=O)(=O)C3CC3)c(c1)CN(C)C(=O)[C@@H]2Nc1ccc2c(N)ncc(F)c2c1 | 14 |
| COc1cc2cc(c1)[C@@H](Nc1ccc3c(N)ncc(F)c3c1)C(=O)N(C)Cc1cc(ccc1S(=O)(=O)C1CC1)NC(=O)CC2 | 15 |
| CN1Cc2cc(ccc2S(=O)(=O)C2CC2)NC(=O)CCc2cc(ccc2C2CC2)[C@@H](Nc2ccc3c(N)ncc(F)c3c2)C1=O | 26 |
| CN1Cc2cc(ccc2S(=O)(=O)C2CC2)NC(=O)CCc2cccc(c2)[C@@H](Nc2ccc3c(N)ncc(F)c3c2)C1=O | 13 |

Now from value to compound:

| half-life [min] | SMILES |
| --- | --- |
| 32 | CN1Cc2cc(ccc2S(=O)(=O)C2CC2)NC(=O)CCc2cc(ccc2OCC(F)F)[C@@H](Nc2ccc3c(N)ncc(F)c3c2)C1=O |
| 31 | C[C@@H]1CC(=O)Nc2ccc(S(=O)(=O)C3CC3)c(c2)CN(C)C(=O)[C@H](Nc2ccc3c(N)ncc(F)c3c2)c2ccc(OCC(F)F)c1c2 |
| 23 | CN1Cc2cc(ccc2S(=O)(=O)C2CC2)NC(=O)CCc2cc(ccc2OCC2CC2)[C@@H](Nc2ccc3c(N)ncc(F)c3c2)C1=O |
| 14 | C[C@H]1CC(=O)Nc2ccc(S(=O)(=O)C3CC3)c(c2)CN(C)C(=O)[C@H](Nc2ccc3c(N)ncc(F)c3c2)c2ccc(OCC(F)F)c1c2 |

tested on: not listed separately; experiment: Half life in rat liver microsomes; assay type: ADME; details: not given

| SMILES | half-life [min] |
| --- | --- |
| COc1c(F)cc2cc1CCC(=O)Nc1ccc(S(=O)(=O)C3CC3)c(c1)CN(C)C(=O)[C@@H]2Nc1ccc2c(N)ncc(F)c2c1 | 8 |
| COc1cc2cc(c1)[C@@H](Nc1ccc3c(N)ncc(F)c3c1)C(=O)N(C)Cc1cc(ccc1S(=O)(=O)C1CC1)NC(=O)CC2 | 46 |
| CN1Cc2cc(ccc2S(=O)(=O)C2CC2)NC(=O)CCc2cc(ccc2C2CC2)[C@@H](Nc2ccc3c(N)ncc(F)c3c2)C1=O | 5 |
| CN1Cc2cc(ccc2S(=O)(=O)C2CC2)NC(=O)CCc2cccc(c2)[C@@H](Nc2ccc3c(N)ncc(F)c3c2)C1=O | 33 |

More lines, now with the values ahead:

| half-life [min] | SMILES |
| --- | --- |
| 64 | CN1Cc2cc(ccc2S(=O)(=O)C2CC2)NC(=O)CCc2cc(ccc2OCC(F)F)[C@@H](Nc2ccc3c(N)ncc(F)c3c2)C1=O |
| 39 | C[C@@H]1CC(=O)Nc2ccc(S(=O)(=O)C3CC3)c(c2)CN(C)C(=O)[C@H](Nc2ccc3c(N)ncc(F)c3c2)c2ccc(OCC(F)F)c1c2 |
| 23 | CN1Cc2cc(ccc2S(=O)(=O)C2CC2)NC(=O)CCc2cc(ccc2OCC2CC2)[C@@H](Nc2ccc3c(N)ncc(F)c3c2)C1=O |
| 74 | C[C@H]1CC(=O)Nc2ccc(S(=O)(=O)C3CC3)c(c2)CN(C)C(=O)[C@H](Nc2ccc3c(N)ncc(F)c3c2)c2ccc(OCC(F)F)c1c2 |

tested on: not listed separately; experiment: Anticoagulant activity in factor 7 deficient human plasma assessed as concentration required for prolongation of prothrombin time; assay type: functional; details: not given
Method in brief: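 Clotting (prothrombin time) assay in FVII-deficient human plasma. Read-out is the compound concentration that prolongs clotting time 2-fold (EC2X, μM).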

| SMILES | 2PT [µM] |
| --- | --- |
| CN1Cc2cc(ccc2S(=O)(=O)C2CC2)NC(=O)CCc2cc(ccc2OCC(F)F)[C@@H](Nc2ccc3c(N)ncc(F)c3c2)C1=O | 15 |
| C[C@@H]1CC(=O)Nc2ccc(S(=O)(=O)C3CC3)c(c2)CN(C)C(=O)[C@H](Nc2ccc3c(N)ncc(F)c3c2)c2ccc(OCC(F)F)c1c2 | 3.5 |
| COc1c(F)cc2cc1CCC(=O)Nc1ccc(S(=O)(=O)C3CC3)c(c1)CN(C)C(=O)[C@@H]2Nc1ccc2c(N)ncc(F)c2c1 | 41 |
| CN1Cc2cc(ccc2S(=O)(=O)C2CC2)NC(=O)CCc2cc(ccc2F)[C@@H](Nc2ccc3c(N)ncc(F)c3c2)C1=O | 26 |
| CN1Cc2cc(ccc2S(=O)(=O)C2CC2)NC(=O)CCc2cc(ccc2OCC2CC2)[C@@H](Nc2ccc3c(N)ncc(F)c3c2)C1=O | 29 |
| COc1cc2cc(c1)[C@@H](Nc1ccc3c(N)ncc(F)c3c1)C(=O)N(C)Cc1cc(ccc1S(=O)(=O)C1CC1)NC(=O)CC2 | 14 |
| CN1Cc2cc(ccc2S(=O)(=O)C2CC2)NC(=O)CCc2cc(ccc2C2CC2)[C@@H](Nc2ccc3c(N)ncc(F)c3c2)C1=O | 26 |
| CN1Cc2cc(ccc2S(=O)(=O)C2CC2)NC(=O)CCc2cccc(c2)[C@@H](Nc2ccc3c(N)ncc(F)c3c2)C1=O | 10 |
| C[C@H]1CC(=O)Nc2ccc(S(=O)(=O)C3CC3)c(c2)CN(C)C(=O)[C@H](Nc2ccc3c(N)ncc(F)c3c2)c2ccc(OCC(F)F)c1c2 | 23 |
| CN1Cc2cc(ccc2S(=O)(=O)C2CC2)NC(=O)CCc2cc(ccc2O)[C@@H](Nc2ccc3c(N)ncc(F)c3c2)C1=O | 14 |

molecular target: Vitamin K-dependent protein C (Homo sapiens, UniProt P04070); experiment: Inhibition of activated protein C (unknown origin); details: not given
Sequence (P04070 43-197 limits assumed): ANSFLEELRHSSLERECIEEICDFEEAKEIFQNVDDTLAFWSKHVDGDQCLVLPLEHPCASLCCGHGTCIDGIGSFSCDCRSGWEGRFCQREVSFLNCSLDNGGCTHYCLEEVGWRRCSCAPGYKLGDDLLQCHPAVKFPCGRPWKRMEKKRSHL
Sequence (P04070 212-461 limits assumed): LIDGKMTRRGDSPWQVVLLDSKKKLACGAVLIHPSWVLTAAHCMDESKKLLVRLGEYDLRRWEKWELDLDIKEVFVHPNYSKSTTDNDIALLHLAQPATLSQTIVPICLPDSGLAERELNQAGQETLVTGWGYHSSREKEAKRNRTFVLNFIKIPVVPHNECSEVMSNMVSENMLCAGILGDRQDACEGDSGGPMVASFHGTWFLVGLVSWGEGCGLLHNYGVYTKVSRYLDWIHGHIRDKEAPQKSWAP

| SMILES | Ki [nM] |
| --- | --- |
| CN1Cc2cc(ccc2S(=O)(=O)C2CC2)NC(=O)CCc2cc(ccc2OCC(F)F)[C@@H](Nc2ccc3c(N)ncc(F)c3c2)C1=O | 1200 |
| C[C@@H]1CC(=O)Nc2ccc(S(=O)(=O)C3CC3)c(c2)CN(C)C(=O)[C@H](Nc2ccc3c(N)ncc(F)c3c2)c2ccc(OCC(F)F)c1c2 | 39 |
| C[C@H]1CC(=O)Nc2ccc(S(=O)(=O)C3CC3)c(c2)CN(C)C(=O)[C@H](Nc2ccc3c(N)ncc(F)c3c2)c2ccc(OCC(F)F)c1c2 | 5700 |

tested on: not listed separately; experiment: Oral bioavailability in rat; assay type: ADME, organism-based; details: in vivo

| SMILES | bioavailability [%] |
| --- | --- |
| CN1Cc2cc(ccc2S(=O)(=O)C2CC2)NC(=O)CCc2cccc(c2)[C@@H](Nc2ccc3c(N)ncc(F)c3c2)C1=O | 3.7 |

Source: ChEMBL document CHEMBL3870359, “Design and Synthesis of Novel Meta-Linked Phenylglycine Macrocyclic FVIIa Inhibitors” (ACS Med Chem Lett, 2017)
